Bioassay records: PubChem BioAssay, Johns Hopkins Ion Channel Center
RGS4 inh: human RGS4 inhibition; P49798; B-score at 10 µM; HEK293 M3R/RGS4 inducible, Fluo-4 calcium flux; hits give high values; triggered by carbachol at its EC20; actives 0.45% (n = 310,000);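 active = B-score, a plate-corrected calcium signal, over three deviations above library mean, with baseline fluorescence within five deviations of library mean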;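 also: RGS4 expression induced by doxycycline in cells with stable M3 receptor; B-score is computed from the integrated fluorescence ratio over baseline after carbachol; higher B-score means a larger calcium signal and so more RGS4 inhibition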
Target sequence (P49798 whole entry, looked up): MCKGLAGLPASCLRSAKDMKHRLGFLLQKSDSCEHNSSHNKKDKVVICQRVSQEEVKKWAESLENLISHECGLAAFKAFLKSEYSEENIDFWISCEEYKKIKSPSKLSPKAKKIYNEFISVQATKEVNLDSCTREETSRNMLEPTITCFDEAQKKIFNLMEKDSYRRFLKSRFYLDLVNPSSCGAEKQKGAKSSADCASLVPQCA
MrgX1 ag: activates human MrgX1 receptor signaling | Q96LB2 | MrgX1-HEK293 cells, Fluo-4 calcium fluorescence, agonist mode; hits give high values | B-score at 10 µM | actives 0.44% (n = 310,000) | AID 588627;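 active = calcium response B-score plate-corrected fluorescence ratio at least 3 library SD, with starting fluorescence B-score inside 5 SD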
Target sequence (Q96LB2 whole entry, looked up): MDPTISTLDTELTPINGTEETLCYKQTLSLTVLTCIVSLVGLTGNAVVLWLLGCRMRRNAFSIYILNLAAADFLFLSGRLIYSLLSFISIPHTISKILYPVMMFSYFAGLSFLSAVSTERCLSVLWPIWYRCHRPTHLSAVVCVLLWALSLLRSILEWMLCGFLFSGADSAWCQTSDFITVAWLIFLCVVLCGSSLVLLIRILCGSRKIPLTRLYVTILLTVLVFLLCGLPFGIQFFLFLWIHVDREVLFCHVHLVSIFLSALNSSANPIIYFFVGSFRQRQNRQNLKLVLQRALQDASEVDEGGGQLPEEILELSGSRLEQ
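Test system: HEK293 cells stably expressing human MrgX1 receptor; Input: fifteen thousand cells per well; Dosing: compound delivered in addition one of three; Schedule: overnight seeding, then 1 h dark dye loading; Technique: Fluo-4 NW calcium fluorescence; Measure: B-scored fluorescence response ratio; Controls: positive and negative controls per plate.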
MrgX1 antag: human MrgX1 receptor antagonism, primary screen | Q96LB2 | MRGX1-HEK293 calcium flux, Fluo-4, BAM8-22 antagonism; hits give low values | B-score at 10 µM | actives 1.3% (n = 310,000) | AID 588676;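 active = calcium-response B-score plate-corrected more than 3 library SD below zero, starting fluorescence within 5 deviations, no agonist response on first addition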;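 also: peak minus trough fluorescence over baseline after final BAM8-22 challenge near maximal dose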
RGS4 act: potentiators or activators of RGS4. HEK293 M3R/inducible RGS4, carbachol calcium flux Fluo4; hits give low values. B-score at 10 µM. actives 0.92% (n = 310,000);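 active = B-score of the integrated calcium signal more than 4 SD below the library mean, with starting fluorescence not abnormally high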;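 also: negative B-score means reduced calcium response which marks RGS4 activation or potentiation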
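Also added: carbachol at ECmax as muscarinic agonist stimulus; Assay system: HEK293 cells with stable M3R and inducible RGS4; Timing: overnight RGS4 induction, 30 min dye load 37 °C, 20 min compound RT; Measured by: Fluo4-AM (2 µM) calcium-flux fluorescence, kinetic read.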
MrgX1 allo act: human MrgX1 positive allosteric modulation, primary screen; Q96LB2; MrgX1-HEK293, Fluo-4 calcium flux, FDSS; hits give high values; B-score at 10 µM; actives 0.63% (n = 310,000); AID 588675;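 active = plate-corrected calcium response at least 3 library SD above typical, normal starting fluorescence, not activating the receptor alone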;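 also: compound read alongside a low EC10 to EC30 dose of BAM8-22 agonist; peak minus trough fluorescence over baseline measured at the second addition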
RGS4 activ val: RGS4 activation, validation assay. actives 89% (n = 1,100). inhibition, % at 10 µM. AID 602282. shares compounds with RGS4 act. HEK293 M3R/RGS4 inducible, carbachol calcium flux Fluo4;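 active = inhibition above 3 SD of the buffer control wells, cut at about 41% in these data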;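 also: signal is the integrated peak-minus-minimum Fluo4 fluorescence over baseline ratio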
RGS4 act ctr: activity in cells without induced RGS4 expression. shares compounds with RGS4 act. HEK293 M3R non-induced RGS4, Fluo4 calcium flux; after carbachol challenge at its EC90. inhibition, % at 10 µM. actives 82% (n = 1,100);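 active = inhibition exceeding 3 SD of buffer-only control wells, cut at about 26% in these data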;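 also: percent drop in integrated peak-minus-baseline over baseline Fluo4 ratio after carbachol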
* = called active by the depositor; i = inactive; . = no result given. A selection: hits, their analogues and other compounds. The true share with any hit is near 3.5%.

SMILES	RGS4 inh	MrgX1 ag	MrgX1 antag	RGS4 act	MrgX1 allo act	others
Cc1ccc(S(=O)(=O)N2CC(C(=O)O)=CC[C@H]2c2ccc(Cl)cc2)cc1	.	i	i	.	i
CC(C)NC(=O)C(OC(=O)c1ccccc1)C(OC(=O)c1ccccc1)C(=O)O (configuration not stated)	i	i	i	i	i
Cc1ccc(S(=O)(=O)n2c(N)nc3ccccc32)cc1	i	i	i	-7.77*	i	RGS4 activ val=91.5*;RGS4 act ctr=96.3*
CC(Cc1cccs1)NC(=S)Nc1ccc(Cl)cc1 (configuration not stated)	i	i	i	-8.03*	i	RGS4 activ val=48.5*;RGS4 act ctr=83.8*
CCOc1ccc2oc(C(=O)N3CCN(c4ccccc4OCC)CC3)c(C)c2c1	i	i	i	-10.3*	i	RGS4 activ val=91.5*;RGS4 act ctr=78.8*
COc1cccc2c(=O)c(C(=O)O)c[nH]c12	i	i	i	i	i
COc1ccc(CCNC(=O)c2ccc(-c3ccc([N+](=O)[O-])cc3)o2)cc1OC	i	i	i	i	i
CC1CCCCN1CC(=O)Nc1ccc(Oc2ccccc2)cc1 (configuration not stated)	i	i	i	-9.09*	i	RGS4 activ val=93.0*;RGS4 act ctr=87.3*
COc1ccc(CCNC(=O)C(=O)NCC2CCCN2S(=O)(=O)c2ccccc2)cc1 (configuration not stated)	i	i	i	-12.1*	i	RGS4 activ val=87.5*;RGS4 act ctr=54.3*
CC(=O)c1cccc(CN2CCCC(C(=O)c3ccc4c(c3)OCO4)C2)c1 (configuration not stated)	i	i	i	-8.3*	i	RGS4 activ val=74.0*;RGS4 act ctr=26.3*
CCOc1ccc(S(=O)(=O)NC(C)(C)C)cc1-c1nc2c(C(C)(C)C)nn(C)c2c(=O)[nH]1	i	i	i	-10.2*	i	RGS4 activ val=76.0*;RGS4 act ctr=46.3*
CCc1nc2ccc(C(=O)N3CCN(c4ccccc4)CC3)cc2nc1CC	i	i	i	i	i
Cc1cc2c3c([nH]c2cc1S(=O)(=O)NCc1ccc(CN2CCCCCC2)o1)CCCC3=O	i	i	i	-8.64*	i	RGS4 activ val=75.0*;RGS4 act ctr=46.3*
CCOc1cc(S(=O)(=O)N(CC)CC)ccc1Cl	i	i	i	i	i
COc1ccc(NC(=O)CC2C(=O)N(c3ccc(F)cc3)C(=S)N2NC(=O)c2ccc(Cl)cc2)cc1 (configuration not stated)	i	i	i	-11.2*	i	RGS4 activ val=0.0;RGS4 act ctr=0.0
NC(=Nc1ccccc1)Nc1ccccc1	i	84.1*	i	-8.5*	i
CCOC(=O)CCCCC(=O)c1[nH]c(=O)[nH]c1CSc1nnc2c3ccccc3n(C(C)C)c2n1	i	i	i	i	i
CCCC(=O)Nc1ccc(-c2csc(N/N=C\c3ccncc3)n2)cc1	i	i	-5.36*	-7.16*	i
Cc1cccc(N(C(=O)c2snc(C(N)=O)c2N)C(C(=O)NCC2CCCO2)c2ccc(N(C)C)cc2)c1C (configuration not stated)	i	i	i	i	i
CC1CCC(C(C)C)C(OC(=O)C[n+]2cc(-c3ccc(Cl)cc3)n3c2CCCCC3)C1 (configuration not stated)	i	i	i	-11.4*	i	RGS4 activ val=93.5*;RGS4 act ctr=94.3*
CC1CN(c2nc3ccccc3nc2SCC(=O)Nc2cccc(C(F)(F)F)c2)CC(C)O1 (configuration not stated)	i	i	i	-7.61*	i
O=C(C1CCC(Cn2c(=S)[nH]c3ccccc3c2=O)CC1)N1CCOCC1 (configuration not stated)	i	i	i	i	i
Cc1ccccc1Sc1c(C#N)c(-c2ccccc2)nn1C	i	i	i	-8.28*	i	RGS4 activ val=88.0*;RGS4 act ctr=57.8*
CSc1nsc(SC)c1C(=O)Nc1ccc(C(C)(C)C)cc1	i	i	i	-11.4*	i	RGS4 activ val=93.0*;RGS4 act ctr=79.3*
Cc1cccc(C(=O)NCC(=O)NCC2COc3ccccc3O2)c1 (configuration not stated)	i	i	i	i	i
SMILES	RGS4 inh	MrgX1 ag	MrgX1 antag	RGS4 act	MrgX1 allo act	others
O=C(Nc1ccccc1C(=O)O)c1cc(S(=O)(=O)N2CCCCCC2)ccc1Cl	i	i	i	-8.4*	i	RGS4 activ val=0.0;RGS4 act ctr=0.0
CSc1nc(=O)n2cc(C)ccc2n1	i	i	i	i	i
O=C(Nc1ccc(N2CCN(C(=O)c3ccco3)CC2)c(Cl)c1)c1cc2ccccc2o1	i	i	i	-8.68*	i	RGS4 activ val=93.0*;RGS4 act ctr=64.3*
O=C(c1cc(-c2ccccn2)nc2ccc(Br)cc12)N1CCc2ccccc2C1	i	.	.	i	.
Cc1cccc(N2CCN(C(=O)c3ccc(Cl)c(NC4=NC5CS(=O)(=O)CC5S4)c3)CC2C)c1 (configuration not stated)	i	i	i	-8.53*	i	RGS4 activ val=0.0;RGS4 act ctr=0.0
Clc1cccc(Cl)c1CO/N=C/c1cccs1	i	i	i	i	i
O=C(NCCc1ccc(F)cc1)C(=O)NCC1CCCN1S(=O)(=O)c1ccccc1 (configuration not stated)	i	i	i	-9.26*	i	RGS4 activ val=89.5*;RGS4 act ctr=68.3*
COc1cc2nc(Nc3ccc(C)c(C)c3)nc(N)c2cc1OC	i	i	i	-10.2*	i	RGS4 activ val=61.0*;RGS4 act ctr=0.0
COc1ccc(S(=O)(=O)N(CC(=O)NC2CCCCC2)c2ccc(F)cc2)cc1	i	i	i	i	i
Cc1cc(NCc2ccccn2)n2ncc(-c3ccccc3)c2n1	i	i	i	-7.76*	i	RGS4 activ val=89.5*;RGS4 act ctr=42.8*
CCCc1nn2c(=O)cc(CSCC(=O)Nc3ccc(C)cc3)nc2s1	i	i	i	i	i
O=C(NCc1ccncc1)C(=O)N/N=C/c1ccccn1	i	i	i	i	i
CCOC(=O)c1[nH]c2ccc(Br)cc2c1NC(=O)CCN1CCCC(C)(C)C1	i	i	i	-14.4*	i	RGS4 activ val=93.5*;RGS4 act ctr=73.8*
COc1ccc2nc(NC(=O)C3COc4ccccc4O3)sc2c1 (configuration not stated)	i	i	i	i	i
Cc1cc(Br)ccc1NC(=O)CSc1nnc(CN2CCOCC2)n1C	i	i	i	i	i
Cc1ccc(CN2C(=O)N/C(=C\c3ccc(N4CCOCC4)cc3)C2=O)cc1	i	i	i	i	i
CCOC(=O)N1CCN(C(=O)c2ccc(Cn3c(=S)[nH]c4ccc(Br)cc4c3=O)cc2)CC1	i	i	-5.6*	i	i
O=C(C[n+]1ccccc1)N1c2ccccc2Sc2ccccc21	i	i	i	-11.5*	i	RGS4 activ val=93.0*;RGS4 act ctr=95.8*
